Active and inactive are the calls of the source. The rule behind the calls is not given here.

The results in this text go back to ChEMBL document CHEMBL1121744, “Synthesis and antihypertensive activity of a series of 8-substituted 1-oxa-3,8-diazaspiro[4.5]decan-2-ones” (J Med Chem, 1981).

Experiment [1] has as its system Canis familiaris. Kind of experiment: Change in mean arterial pressure in anesthetized dogs for a dose of 1 mg/kg. The format is functional, Canis lupus familiaris, Artery. In short, it runs like this: (§1)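 Dogs anesthetized with sodium pentobarbital (35 mg/kg iv), femoral artery cannulated for pressure, ECG-triggered heart rate, femoral vein for dosing. Rising iv doses were given 90 min apart, and each dose is the full dose, not cumulative. Value is the maximal mean arterial pressure change 10–15 min after each dose, two dogs per compound, ±3 mmHg. Saline served as control.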

The subject of experiment [2] is Rattus norvegicus. Kind of experiment: The antihypertensive activity as percentage fall in systolic blood pressure in spontaneously hypertensive rats after a period of 1 hr for a dose of 25 mg/kg po. Format: functional, Artery. The essentials:
(§2)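 Male Okamoto-Aoki SHR, trained, in groups of four matched for mean systolic pressure; one group per run received water vehicle. Oral dosing in water (0.1 mL per 10 g) on two consecutive mornings. After the day-2 dose, rats were restrained at 30.0 ± 1.0 °C. Systolic pressure was read by tail cuff (inflated to 300 mmHg, first pulse) at 1–4 h. % fall is versus the untreated control group, by 1-tail t test (p ≤ 0.05).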

Experiment [3] concerns Canis familiaris. Kind of experiment: Percent inhibition of the pressor responses to 1 ug/kg iv Epinephrine in pentobarbital-anesthetized dogs for a dose of 1 mg/kg. Format: functional. The conditions noted are these: Canis lupus familiaris. The essentials: (§3)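 Pentobarbital-anesthetized dogs (35 mg/kg iv) with femoral arterial pressure recording. Epinephrine (1 μg/kg), norepinephrine (0.75 μg/kg) and phenylephrine (7.5 μg/kg) iv challenges were given about every 10 min before and after rising iv test doses, which were spaced 90 min apart. Value is % inhibition of the pressor response.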

Experiment [4] has as its system Rattus norvegicus. Kind of experiment: The antihypertensive activity as percentage fall in systolic blood pressure in spontaneously hypertensive rats after a period of 4 hr for a dose of 25 mg/kg po; NS=Not significant. More on the design: dose 25 mg/kg. The format is functional, organism-based. The conditions noted are these: Artery. In short, it runs like this: as §2

For experiment [5], the system named is Canis familiaris. Kind of experiment: Percent inhibition of the pressor responses to 7.5 ug/kg iv phenylephrine in pentobarbital-anesthetized dogs for a dose of 1 mg/kg. The conditions noted are these: Canis lupus familiaris. Format: functional. The essentials: as §3
Experiment [6] deals with Rattus norvegicus. Kind of experiment: Antihypertensive activity as percentage fall in systolic blood pressure in spontaneously hypertensive rats after a period of 4 hr for a dose of 50 mg/kg po. The format is functional, Artery. The essentials:
as §2

For experiment [7], the system named is Rattus norvegicus. Kind of experiment: Percentage fall in systolic blood pressure in spontaneously hypertensive rats after 3 h following 50 mg/kg p.o. Format: functional, Artery. As to conditions: route oral. In short, it runs like this:
as §2

Experiment [8] has as its system Canis familiaris. Kind of experiment: Percent inhibition of the pressor responses to 7.5 ug/kg iv phenylephrine in pentobarbital-anesthetized dogs for a dose of 0.1 mg/kg. Format: functional. The conditions noted are these: Canis lupus familiaris. The essentials: as §3
For experiment [9], the system named is Rattus norvegicus. Kind of experiment: The antihypertensive activity as percentage fall in systolic blood pressure in spontaneously hypertensive rats after a period of 2 hr for a dose of 25 mg/kg po; NS=Not significant. Format: functional, organism-based. Further details: dose 25 mg/kg. As to conditions: Artery. In short, it runs like this: as §2
The test system of experiment [10] is Canis familiaris. Kind of experiment: Change in mean arterial pressure in anesthetized dogs for a dose of 0.1 mg/kg. The format is functional, Canis lupus familiaris, Artery. In short, it runs like this:
as §1

Experiment [11] deals with Canis familiaris. Kind of experiment: Percent inhibition of the pressor responses to 0.75 ug/kg iv norepinephrine in pentobarbital-anesthetized dogs for a dose of 1 mg/kg. The format is functional. The conditions noted are these: Canis lupus familiaris. In short, it runs like this: as §3
Experiment [12] concerns the target T1, Adrenergic receptor alpha-2 (Rattus norvegicus, UniProt P22086+P19328+P22909).
T1 sequence (P22086 whole entry): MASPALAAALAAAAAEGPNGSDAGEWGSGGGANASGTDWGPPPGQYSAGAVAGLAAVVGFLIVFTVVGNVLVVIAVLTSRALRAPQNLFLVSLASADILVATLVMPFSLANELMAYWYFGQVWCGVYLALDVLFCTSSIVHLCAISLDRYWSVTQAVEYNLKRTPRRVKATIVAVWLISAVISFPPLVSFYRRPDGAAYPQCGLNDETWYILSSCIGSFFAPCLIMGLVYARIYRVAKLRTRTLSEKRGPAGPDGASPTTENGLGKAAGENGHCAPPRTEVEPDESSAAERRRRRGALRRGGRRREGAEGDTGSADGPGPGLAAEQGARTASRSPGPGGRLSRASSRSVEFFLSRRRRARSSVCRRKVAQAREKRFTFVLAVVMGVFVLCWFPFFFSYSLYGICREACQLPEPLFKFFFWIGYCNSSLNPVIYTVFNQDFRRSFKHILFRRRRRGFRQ
T1 sequence (P19328 whole entry): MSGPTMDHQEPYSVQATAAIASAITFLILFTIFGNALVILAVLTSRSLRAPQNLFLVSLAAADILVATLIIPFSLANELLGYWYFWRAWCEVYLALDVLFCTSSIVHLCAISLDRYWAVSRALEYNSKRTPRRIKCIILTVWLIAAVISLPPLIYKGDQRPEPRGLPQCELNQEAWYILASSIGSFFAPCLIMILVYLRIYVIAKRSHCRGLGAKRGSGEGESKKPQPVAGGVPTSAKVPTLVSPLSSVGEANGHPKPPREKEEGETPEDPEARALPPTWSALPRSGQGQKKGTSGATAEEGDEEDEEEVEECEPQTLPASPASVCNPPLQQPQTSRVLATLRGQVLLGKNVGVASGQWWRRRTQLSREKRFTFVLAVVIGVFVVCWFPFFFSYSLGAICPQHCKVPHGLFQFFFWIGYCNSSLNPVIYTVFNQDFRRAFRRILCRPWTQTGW
T1 sequence (P22909 whole entry): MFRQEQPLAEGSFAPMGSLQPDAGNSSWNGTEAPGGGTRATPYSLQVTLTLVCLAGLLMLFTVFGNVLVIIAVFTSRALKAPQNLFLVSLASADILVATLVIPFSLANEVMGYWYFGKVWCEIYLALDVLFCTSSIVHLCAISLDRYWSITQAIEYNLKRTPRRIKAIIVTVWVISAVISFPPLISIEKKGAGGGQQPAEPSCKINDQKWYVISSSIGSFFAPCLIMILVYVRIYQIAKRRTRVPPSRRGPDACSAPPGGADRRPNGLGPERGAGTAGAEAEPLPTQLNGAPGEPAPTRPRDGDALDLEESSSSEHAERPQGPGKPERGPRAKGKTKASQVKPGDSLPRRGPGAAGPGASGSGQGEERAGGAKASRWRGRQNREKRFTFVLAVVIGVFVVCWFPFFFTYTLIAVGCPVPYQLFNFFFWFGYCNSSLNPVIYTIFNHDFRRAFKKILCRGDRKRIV
Kind of experiment: Antagonistic potency of compound for Alpha-2 adrenergic receptor. Format: functional.

For experiment [13], the system named is Canis familiaris. Kind of experiment: Percent inhibition of the pressor responses to 7.5 ug/kg iv phenylephrine in pentobarbital-anesthetized dogs for a dose of 10 mg/kg. The conditions noted are these: Canis lupus familiaris. The format is functional. The essentials:
as §3

Experiment [14] concerns Canis familiaris. Kind of experiment: Change in mean arterial pressure in anesthetized dogs for a dose of 10 mg/kg. The format is functional, Canis lupus familiaris, Artery. In short, it runs like this: as §1
The test system of experiment [15] is Canis familiaris. Kind of experiment: Percent inhibition of the pressor responses to 1 ug/kg iv Epinephrine in pentobarbital-anesthetized dogs for a dose of 0.1 mg/kg. Format: functional. The conditions noted are these: Canis lupus familiaris. The essentials: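 Dogs anesthetized with sodium pentobarbital 35 mg/kg iv; femoral artery cannulated for blood pressure, femoral vein for dosing. Epinephrine 1 μg/kg iv given at about 10-min intervals before and after increasing test doses. Test doses given iv at 90-min intervals. Result is per cent inhibition of the pressor response.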

The subject of experiment [16] is Rattus norvegicus. Kind of experiment: The antihypertensive activity as percentage fall in systolic blood pressure in spontaneously hypertensive rats after a period of 3 hr for a dose of 50 mg/kg po.
For experiment [17], the system named is Rattus norvegicus. Kind of experiment: The antihypertensive activity as percentage fall in systolic blood pressure in spontaneously hypertensive rats after a period of 2 hr for a dose of 50 mg/kg po.

As for `CN1CC2(CCN(CC(O)C3COc4ccccc4O3)CC2)OC1=O` (stereo not given), the results for the MAP in [1] and in experiment [10] were -13 mmHg and 4 mmHg, respectively. The “Decrease in blood pressure” value was 27% in experiment [2], 16% in experiment [6] and 14% in experiment [7]. Also, the inhibition in vivo at 1 mg/kg in [3] was more than 100%; in [5] it was 44%; in [11] it was 60%. In addition, the “Decrease in blood pressure” value in experiment [4] and in experiment [9] was “inactive” each time. Also, in experiment [8], the inhibition in vivo at 0.1 mg/kg was 0%. The compound further displayed a pA2 in experiment [12] of 6.4.

Consider `O=C1NCC2(CCN(CCc3c[nH]c4ccccc34)CC2)O1`, for which the figures for the MAP in [1], in experiment [14] and in [10] were -11 mmHg, -6 mmHg and -2 mmHg, respectively. Also, the inhibition in vivo at 1 mg/kg in experiment [3] is more than 100%; in [5], 84%. The compound also registered an inhibition in vivo at 10 mg/kg in experiment [13] of 100%. The “Decrease in blood pressure” value came to 8% in experiment [6], 7% in experiment [7], 8% in [16] and 10% in experiment [17]. The values for the inhibition in vivo at 0.1 mg/kg in experiment [8] and in [15] were 17% and more than 100%, respectively. This compound came in with a pA2 in experiment [12] of less than 5.

The term inhibition in vivo denotes the change of the read-out against control, counted positive when it falls. A lower inhibition in vivo goes with a weak effect. For orientation: pA2 means the negative logarithm of the molar antagonist concentration that doubles the agonist concentration needed for the same response. Read a low pA2 as lower antagonist potency.
